Assay results: ChEMBL document CHEMBL1156459, “Discovery of a small molecule antagonist of the parathyroid hormone receptor by using an N-terminal parathyroid hormone peptide probe” (Proc Natl Acad Sci U S A, 2007)
Square brackets hold non-standard residues; d marks the D form. Peptide text beside a SMILES is read from it. * marks the point of attachment. X1 = O=C(c1ccccc1-c1c2ccc(=O)cc-2oc2cc(O)ccc12)*; hArg = N=C(N)NCCCC[C@H](N)C(=O)O; Nle = CCCC[C@H](N)C(=O)O; Aib = CC(C)(N)C(=O)O

Experiments:
[1] = target: T1, Parathyroid hormone/parathyroid hormone-related peptide receptor (Homo sapiens, UniProt Q03431); assay: Activity at human PTH/PTH-related peptide receptor expressed in HEK293 cells assessed as induction of luciferase activity by CRE-luciferase reporter assay; format: functional, cell-based
T1 sequence (Q03431 whole entry): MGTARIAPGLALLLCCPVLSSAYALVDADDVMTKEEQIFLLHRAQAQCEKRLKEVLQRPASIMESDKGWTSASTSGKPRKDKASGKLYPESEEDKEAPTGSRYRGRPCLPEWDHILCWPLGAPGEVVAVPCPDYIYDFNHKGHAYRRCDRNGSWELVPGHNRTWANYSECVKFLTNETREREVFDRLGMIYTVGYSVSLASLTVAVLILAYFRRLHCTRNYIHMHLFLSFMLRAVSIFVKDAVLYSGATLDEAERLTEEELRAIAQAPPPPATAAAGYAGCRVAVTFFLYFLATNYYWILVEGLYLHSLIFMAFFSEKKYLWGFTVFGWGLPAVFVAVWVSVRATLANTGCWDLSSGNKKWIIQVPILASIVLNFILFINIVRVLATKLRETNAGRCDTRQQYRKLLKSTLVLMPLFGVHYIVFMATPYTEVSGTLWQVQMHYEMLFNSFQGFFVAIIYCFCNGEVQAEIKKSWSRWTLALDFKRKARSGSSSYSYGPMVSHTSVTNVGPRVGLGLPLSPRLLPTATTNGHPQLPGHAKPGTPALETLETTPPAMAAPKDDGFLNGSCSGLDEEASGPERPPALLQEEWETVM

[2] = target: T2, Parathyroid hormone/parathyroid hormone-related peptide receptor (Rattus norvegicus, UniProt P25961); assay: Activity at rat PTH/PTH-related peptide receptor expressed in rat UMR106 cells assessed as cAMP formation; format: functional, cell-based
T2 sequence (P25961 whole entry): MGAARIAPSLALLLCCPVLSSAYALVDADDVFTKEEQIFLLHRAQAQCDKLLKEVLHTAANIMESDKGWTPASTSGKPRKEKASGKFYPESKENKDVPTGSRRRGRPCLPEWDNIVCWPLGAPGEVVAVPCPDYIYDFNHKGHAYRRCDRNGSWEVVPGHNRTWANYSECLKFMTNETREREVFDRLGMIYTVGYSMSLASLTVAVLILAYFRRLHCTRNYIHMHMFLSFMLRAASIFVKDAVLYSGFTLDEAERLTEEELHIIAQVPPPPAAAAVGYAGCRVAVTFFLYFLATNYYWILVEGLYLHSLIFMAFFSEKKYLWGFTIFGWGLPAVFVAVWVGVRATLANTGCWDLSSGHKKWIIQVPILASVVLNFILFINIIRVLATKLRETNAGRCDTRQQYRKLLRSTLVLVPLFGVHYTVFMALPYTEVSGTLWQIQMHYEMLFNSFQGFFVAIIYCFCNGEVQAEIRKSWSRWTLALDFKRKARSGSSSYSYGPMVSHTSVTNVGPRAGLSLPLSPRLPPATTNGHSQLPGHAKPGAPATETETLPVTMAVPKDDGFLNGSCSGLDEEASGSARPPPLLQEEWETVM
Procedure, shortened: (§1)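 Nonconfluent cells grown at 37°C in DMEM with 10% FBS, refed 12–24 h before assay. Rinsed with warm PBS, detached with prewarmed EDTA (37°C, 5–10 min), spun at 300 × g for 5 min. Resuspended in HBSS/5 mM Hepes/0.1% BSA/0.5 mM IBMX, pH 7.4. cAMP read by AlphaScreen.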

[3] = target: T1, Parathyroid hormone/parathyroid hormone-related peptide receptor; assay: Activity at human PTH/PTH-related peptide receptor expressed in SAOS2 cells assessed as cAMP formation; format: functional, cell-based, SAOS-2; procedure, shortened: as §1
[4] = target: T1, Parathyroid hormone/parathyroid hormone-related peptide receptor; assay: Displacement of [125I]DPC-AJ1951 from PTH/PTH-related peptide receptor expressed in HKRK-B28 cells; format: cell-based
Procedure, shortened: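 Whole HKRK-B28 cells plated at 30,000/well and incubated overnight at 37°C, 5% CO2. Incubated 3 h at room temperature, washed three times, bound radioactivity counted by scintillation.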

Row | SMILES | EC50 [1] [nM] | EC50 [2] [nM] | EC50 [3] [nM] | IC50 [4] [nM]
1 | CCCC[C@H](NC(=O)[C@H](CC(C)C)NC(=O)[C@H](CCC(N)=O)NC(=O)[C@@H](NC(=O)[C@H](CCC(=O)O)NC(=O)C(C)(C)NC(=O)[C@@H](NC(=O)C(C)(C)N)C(C)C)[C@@H](C)CC)C(=O)N[C@@H](Cc1cnc[nH]1)C(=O)N[C@@H](CCC(N)=O)C(=O)N[C@@H](CCCCN=C(N)N)C(=O)N[C@@H](C)C(=O)N[C@@H](CCCCN)C(=O)N[C@@H](Cc1ccc(O)cc1)C(N)=O (H-[Aib]V[Aib]EIQL[Nle]HQ[hArg]AKY-NH2) | 0.06 | – | – | 7.2
2 | CCCC[C@H](NC(=O)[C@H](CC(C)C)NC(=O)[C@H](CCC(N)=O)NC(=O)[C@@H](NC(=O)[C@H](CCC(=O)O)NC(=O)[C@H](C)NC(=O)[C@@H](NC(=O)[C@H](C)N)C(C)C)[C@@H](C)CC)C(=O)N[C@@H](Cc1cnc[nH]1)C(=O)N[C@@H](CCC(N)=O)C(=O)N[C@@H](CCCCNC(=N)N)C(=O)N[C@@H](C)C(=O)N[C@@H](CCCCN)C(=O)N[C@@H](Cc1c[nH]c2ccccc12)C(=O)N[C@@H](Cc1ccc(O)cc1)C(N)=O (H-AVAEIQL[Nle]HQ[hArg]AKWY-NH2) | 26 | 129 | 1460 | 2190
3 | CCCC[C@H](NC(=O)[C@H](CC(C)C)NC(=O)[C@H](CCC(N)=O)NC(=O)[C@@H](NC(=O)[C@H](CCC(=O)O)NC(=O)C(C)(C)NC(=O)[C@@H](NC(=O)C(C)(C)N)C(C)C)[C@@H](C)CC)C(=O)N[C@@H](Cc1cnc[nH]1)C(=O)N[C@@H](CCC(N)=O)C(=O)N[C@@H](CCCNC(=N)N)C(=O)N[C@@H](C)C(=O)N[C@@H](CCCCNC(=O)c1ccccc1-c1c2ccc(=O)cc-2oc2cc(O)ccc12)C(=O)N[C@@H](Cc1ccc(O)cc1)C(N)=O (H-[Aib]V[Aib]EIQL[Nle]HQRAK(X1)Y-NH2) | 0.92 | – | 7.2 | 13.5

Results, then the compound that gave them:

Row | EC50 [1] [nM] | EC50 [2] [nM] | EC50 [3] [nM] | IC50 [4] [nM] | SMILES
4 | 32 | 155 | 800 | 10500 | CC[C@H](C)[C@H](NC(=O)[C@H](CCC(=O)O)NC(=O)[C@H](C)NC(=O)[C@@H](NC(=O)[C@H](C)N)C(C)C)C(=O)N[C@@H](CCC(N)=O)C(=O)N[C@@H](CC(C)C)C(=O)N[C@@H](CCSC)C(=O)N[C@@H](Cc1cnc[nH]1)C(=O)N[C@@H](CCC(N)=O)C(=O)N[C@@H](CCCCN=C(N)N)C(=O)N[C@@H](C)C(=O)N[C@@H](CCCCN)C(=O)N[C@@H](Cc1c[nH]c2ccccc12)C(N)=O (H-AVAEIQLMHQ[hArg]AKW-NH2)
5 | 13 | 344 | 1430 | 10600 | CCCC[C@H](NC(=O)[C@H](CC(C)C)NC(=O)[C@H](CCC(N)=O)NC(=O)[C@@H](NC(=O)[C@H](CCC(=O)O)NC(=O)[C@H](C)NC(=O)[C@@H](NC(=O)[C@H](C)N)C(C)C)[C@@H](C)CC)C(=O)N[C@@H](Cc1cnc[nH]1)C(=O)N[C@@H](CCC(N)=O)C(=O)N[C@@H](CCCCNC(=N)N)C(=O)N[C@@H](C)C(=O)N[C@@H](CCCCN)C(=O)N[C@@H](Cc1ccc(O)cc1)C(N)=O (H-AVAEIQL[Nle]HQ[hArg]AKY-NH2)
6 | 1.1 | – | 20 | 98.2 | CCCC[C@H](NC(=O)[C@H](CC(C)C)NC(=O)[C@H](CCC(N)=O)NC(=O)[C@@H](NC(=O)[C@H](CCC(=O)O)NC(=O)C(C)(C)NC(=O)[C@@H](NC(=O)C(C)(C)N)C(C)C)[C@@H](C)CC)C(=O)N[C@@H](Cc1cnc[nH]1)C(=O)N[C@@H](CCC(N)=O)C(=O)N[C@@H](CCCN=C(N)N)C(=O)N[C@@H](C)C(=O)N[C@@H](CCCCN)C(=O)N[C@@H](Cc1ccc(O)cc1)C(=O)N[C@@H](CCCCNC(=O)c1ccccc1-c1c2ccc(=O)cc-2oc2cc(O)ccc12)C(N)=O (H-[Aib]V[Aib]EIQL[Nle]HQRAKYK(X1)-NH2)
